The nature of data set [1]: Binding affinity to MLXBIR3SG domain by fluorescence polarization competitive assay. Background: Fluorescence polarisation rises when a labelled molecule tumbles more slowly, as on binding a larger partner.
Data set [2] has as its target E3 ubiquitin-protein ligase XIAP (Homo sapiens, UniProt P98170). Put plainly: Binding affinity to XIAP-BIR3 domain by fluorescence polarization competitive assay.
The test system of data set [3] is BT-549. The data set can be described thus: Induction of apoptosis in human BT549 cells assessed as caspase 3/7 activation after 3 to 24 hrs.
The subject of data set [4] is MDA-MB-231. Put plainly: Induction of apoptosis in human MDA-MB-231 cells assessed as caspase 3/7 activation after 3 to 24 hrs.
Data set [5] concerns HMEC. Put plainly: Cytotoxicity against HMEC cells assessed as cell viability after 3 to 4 days. The settings on record: Homo sapiens.
In data set [6] the test system is MDA-MB-231. Put plainly: Cytotoxicity against human MDA-MB-231 cells assessed as cell viability after 3 to 4 days.
The subject of data set [7] is HMEC. Put plainly: Induction of apoptosis in HMEC cells assessed as caspase 3/7 activation after 3 to 24 hrs. The settings on record: Homo sapiens.
A short description of data set [8]: Half life in mouse at 25 mg/kg, po. Type of data set: ADME, organism-based. The conditions noted are these: in vivo. More on the design: dose 25 mg/kg, route oral.
Data set [9] in a line: AUC in mouse at 25 mg/kg, po. The class given is ADME, organism-based. More on the design: dose 25 mg/kg, route oral. The settings on record: plasma.
The nature of data set [10]: Cmax in mouse at 25 mg/kg, po. The settings on record: in vivo. The class given is ADME, organism-based. More on the design: dose 25 mg/kg, route oral.
For data set [11], the system named is MDA-MB-231. Put plainly: Antitumor activity against human MDA-MB-231 cells xenografted in mouse assessed as increase in median time for tumor progression at 50 mg/kg/day, po. The class given is functional, organism-based. The procedure, abridged: (§1)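 Female 8-week-old C.B-17 SCID.bg mice inoculated subcutaneously in the upper right flank with 1 × 10⁷ GFP-expressing MDA-MB-231-X1.1 cells. Once-daily oral gavage of vehicle or compound at 50 (mg/kg)/day began at tumors of ~200 mm³ (~1.5 weeks after inoculation), n = 14 per group. Caliper tumor volume V = 0.5ab². Progression defined as a 6-fold volume increase from day 0; body weight monitored.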
A general note: Xenograft models place foreign cells or tissue in a host animal.

Data set [12] relates to Mus musculus. Put plainly: Toxicity in mouse bearing human MDA-MB-231 cells assessed as change in body weight at 50 mg/kg/day, po. Type of data set: organism-based. More on the design: route oral. The settings on record: in vivo. The essentials:
as §1

Data set [13] relates to MDA-MB-231. The data set can be described thus: Induction of cIAP1 degradation in human MDA-MB-231 cells after 1 hr by Western blot. Type of data set: functional, cell-based. The essentials: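 MDA-MB-231 cells treated 1 h with a range of compound concentrations. Western blot probed with goat anti-c-IAP1, with mouse monoclonal anti-β-tubulin as loading control.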
(A western blot detects proteins with antibodies after separation by electrophoresis.)

The record followed here is ChEMBL document CHEMBL1152772, “Orally bioavailable antagonists of inhibitor of apoptosis proteins based on an azabicyclooctane scaffold” (J Med Chem, 2009).

The structures appear in SMILES notation. Activity calls are given as the source filed them.

The term Ki denotes a dissociation constant, usually derived from enzyme kinetics or from competition with a known ligand. Lower therefore signals a stronger hold on the target. As a reminder, the EC50 is the concentration needed to bring the measured effect to its halfway point. As a reminder, the half-life is how long it takes for the measured level to halve. Low values mean rapid decline, high ones slow decline. In general, AUC refers to the area under the concentration-time curve, a measure of exposure. A lower AUC goes with low exposure. In general, Cmax refers to the highest concentration seen after dosing.

Chain of E3 ubiquitin-protein ligase XIAP (P98170 whole entry, the tested form may be a part): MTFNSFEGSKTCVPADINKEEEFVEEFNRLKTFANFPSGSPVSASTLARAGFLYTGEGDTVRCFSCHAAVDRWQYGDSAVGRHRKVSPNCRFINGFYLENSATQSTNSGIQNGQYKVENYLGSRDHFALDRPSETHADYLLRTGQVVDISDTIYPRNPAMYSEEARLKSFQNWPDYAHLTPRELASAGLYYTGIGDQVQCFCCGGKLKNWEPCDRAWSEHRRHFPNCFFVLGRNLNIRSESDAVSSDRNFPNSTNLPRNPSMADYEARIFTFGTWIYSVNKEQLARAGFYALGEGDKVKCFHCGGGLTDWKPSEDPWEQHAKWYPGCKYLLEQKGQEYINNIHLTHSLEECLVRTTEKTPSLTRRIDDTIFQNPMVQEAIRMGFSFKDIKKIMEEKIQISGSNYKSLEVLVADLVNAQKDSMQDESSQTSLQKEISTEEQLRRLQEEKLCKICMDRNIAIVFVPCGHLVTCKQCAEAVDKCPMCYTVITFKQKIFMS

Take `CN[C@@H](C)C(=O)N[C@H](C(=O)N1CC[C@H]2CC[C@H](NC(=O)c3ccc4[nH]nnc4c3)[C@H]21)C(C)(C)C`: the values for the inhibitory constant (Ki) in [1] and in data set [2] were 0.26 µM and 1.5 µM, respectively.
Turning to `CN[C@@H](C)C(=O)N[C@H](C(=O)N1CC[C@H]2CC[C@H](NC(=O)c3ccc4ccccc4c3)[C@H]21)C(C)(C)C`, the EC50 in data set [3] was 0.19 µM; in data set [4], 1.32 µM; in data set [5] it was more than 10 µM; in data set [6], 3.29 µM; in data set [7] it was more than 10 µM.
For the compound `CN[C@@H](C)C(=O)N[C@H](C(=O)N1CC[C@H]2CC[C@H](NC(=O)c3ccc(F)c4ccccc34)[C@H]21)C(C)(C)C`, the EC50 in data set [3] is 4.07 µM; in data set [4] it was 4.45 µM; in data set [5], more than 10 µM; in data set [6], 10.2 µM; in data set [7], more than 10 µM.
For the compound `CN[C@@H](C)C(=O)N[C@H](C(=O)N1CC[C@H]2CC[C@H](NC(=O)C(c3ccccc3)c3ccccc3)[C@H]21)C(C)(C)C`, the EC50 is 1.81 µM in [3]; 3.59 µM in data set [4]; more than 10 µM in [5]; 9.64 µM in data set [6]; more than 10 µM in [7]. Moreover, the half-life in data set [8] is 1.5 h. This compound also showed an exposure (AUC) in data set [9] of 16 µM·h. Moreover, the Cmax in data set [10] was 5 µM.
Regarding `CN[C@@H](C)C(=O)N[C@H](C(=O)N1CC[C@H]2CC[C@H](NC(=O)c3coc4ccccc34)[C@H]21)C(C)(C)C`, the Ki amounted to 0.44 µM in [1] and 0.64 µM in data set [2].
As for `CN[C@@H](C)C(=O)N[C@H](C(=O)N1CC[C@H]2CC[C@H](NC(=O)c3cccc4ccccc34)[C@H]21)C(C)(C)C`, the outcome in data set [11] and in data set [13] was Active. In addition, the Activity entry in [12] is “Non-toxic”. For the same compound, the EC50 was 0.47 µM in data set [3]; 0.49 µM in data set [4]; more than 10 µM in [5]; 0.98 µM in data set [6]; more than 10 µM in data set [7]. In data set [8], the half-life is 1.3 h. The AUC in [9] was found to be 5 µM·h. For the same compound, the concentration in data set [10] peaked (Cmax) at 3.6 µM.
On to `CN[C@@H](C)C(=O)N[C@H](C(=O)N1CC[C@H]2CC[C@H](NC(=O)N3CCc4ccccc43)[C@H]21)C(C)(C)C`, for which the Ki in [1] amounted to 1.9 µM; in data set [2] it was 1.5 µM.
For `CN[C@@H](C)C(=O)N[C@H](C(=O)N1CC[C@H]2CC[C@H](NC(=O)C3COc4ccccc43)[C@H]21)C(C)(C)C` (some centres undefined), in that order: 1.5 µM and 1.3 µM.
`CN[C@@H](C)C(=O)N[C@H](C(=O)N1CCC[C@H]1CNC(=O)C(c1ccccc1)c1ccccc1)C(C)(C)C`: the Ki in [1] worked out at 0.29 µM; in [2] it was 3 µM.
As to `CN[C@@H](C)C(=O)N[C@H](C(=O)N1CC[C@H]2CC[C@H](NC(=O)c3ccc(C)c4ccccc34)[C@H]21)C(C)(C)C`, the EC50 in data set [3] is 1.45 µM; in data set [4], 1.58 µM; in data set [5] it was more than 10 µM; in data set [6], 3.12 µM; in data set [7] it was more than 10 µM. In addition, the Ki in [1] came out at 0.063 µM; in data set [2], 0.19 µM.
For the compound `CN[C@@H](C)C(=O)N[C@H](C(=O)N1CCC[C@H]1CNC(=O)c1cccc2ccccc12)C(C)(C)C`, the Ki worked out at 0.78 µM in data set [1] and 1.6 µM in [2].
In the case of `CN[C@@H](C)C(=O)N[C@H](C(=O)N1CC[C@H]2CC[C@H](NC(=O)c3ccc4c(c3)OCO4)[C@H]21)C(C)(C)C`, the figures for the Ki in [1] and in [2] were 1.3 µM and 1.8 µM, respectively.
For the compound `CN[C@@H](C)C(=O)N[C@H](C(=O)N1CC[C@H]2CC[C@H](NC(=O)c3csc4ccccc34)[C@H]21)C(C)(C)C`, the Ki in data set [1] turned out to be 0.11 µM; in [2] it was 0.16 µM.
For `CN[C@@H](C)C(=O)N[C@H](C(=O)N1CC[C@H]2CC[C@H](NC(=O)c3c(OC)ccc4ccccc34)[C@H]21)C(C)(C)C`, in that order: 0.11 µM and 0.11 µM.
